Hits are enriched below; roughly 1.8% of the tested compounds scored in any of these assays.
M4 ag: human M4 muscarinic receptor agonists, primary screen, CHO-K1 cells, Fluo-8 calcium fluorescence | Muscarinic acetylcholine receptor M4 (Homo sapiens), P08173 | CHO-K1 hM4/Gqi5; vehicle 0%, full acetylcholine response 100% | activation, % at 3 µM | 360,000 compounds, 0.14% hits | AID 624127, 2012;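 active = activation above the run mean over all test wells plus 3 SD, cut at about 32% in these data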;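 note: peak over basal fluorescence ratio per well then scaled between controls; 0% = DMSO wells and 100% = acetylcholine at EC100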
Target sequence (P08173 whole entry, looked up): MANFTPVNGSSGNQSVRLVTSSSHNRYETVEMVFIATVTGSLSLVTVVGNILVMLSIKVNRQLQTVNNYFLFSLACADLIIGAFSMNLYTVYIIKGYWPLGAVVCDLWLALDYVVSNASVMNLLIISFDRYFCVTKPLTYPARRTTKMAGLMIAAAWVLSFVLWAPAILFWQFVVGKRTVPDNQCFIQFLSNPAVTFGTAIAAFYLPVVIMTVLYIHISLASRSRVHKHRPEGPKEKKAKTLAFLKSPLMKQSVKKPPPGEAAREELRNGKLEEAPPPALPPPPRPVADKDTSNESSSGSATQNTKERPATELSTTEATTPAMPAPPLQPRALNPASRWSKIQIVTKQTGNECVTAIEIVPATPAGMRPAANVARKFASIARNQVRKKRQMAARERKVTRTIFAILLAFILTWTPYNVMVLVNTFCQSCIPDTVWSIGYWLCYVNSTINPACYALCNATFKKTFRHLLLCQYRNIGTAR
M5 PAM: human M5 muscarinic receptor positive allosteric modulators, primary screen, CHO-K1 cells, Fluo-8 calcium fluorescence; CHO-K1 hM5, ACh EC20 PAM; 0% = ACh EC20, 100% = ACh EC100; activation, % at 3 µM; Muscarinic acetylcholine receptor M5 (Homo sapiens), P08912; AID 624038, 2012; 360,000 compounds, 0.3% hits;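 active = activation above the run cutoff, the mean activation of all test compounds plus 3 SD, cut at about 18% in these data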
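Replicates: One well per compound, no replicates | System: Human M5 receptor in CHO-K1 cells | Benchmarks: Low control EC20 acetylcholine (0%), high control EC100 acetylcholine (100%) | Probe or stimulus: Acetylcholine, EC20 level | Times: Fluo-8 loading 80 min at 37 °C plus 30 min room temperature | Signal: Intracellular calcium via Fluo-8 fluorescence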
CHRM4 PAM: human M4 muscarinic receptor positive allosteric modulators, primary screen, CHO-K1 cells, Fluo-8 calcium fluorescence | Muscarinic acetylcholine receptor M4 (Homo sapiens), P08173 | CHO-K1 hM4/Gqi5, ACh EC20; 0% = ACh EC20, 100% = maximal ACh | activation, % at 3 µM | 360,000 compounds, 0.4% hits;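 active = activation above its plate's cutoff, the mean activation of sample wells plus 3 SD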
M4 antag: human M4 muscarinic receptor antagonists, primary screen, CHO cells, Fluo-8 calcium fluorescence; inhibition, % at 3 µM; Muscarinic acetylcholine receptor M4 (Homo sapiens), P08173; AID 624125, 2012; CHO-hM4 cells, ACh EC80; 360,000 compounds, 0.73% hits;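 active = inhibition above its plate's cutoff, the mean inhibition of sample wells plus 3 SD, cut at about 27% in these data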;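 note: 0% = acetylcholine EC80 with DMSO and 100% = DMSO without agonist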
M5 antag: human M5 muscarinic receptor antagonists, primary screen, CHO cells, Fluo-8 calcium fluorescence | Muscarinic acetylcholine receptor M5 (Homo sapiens), P08912 | CHO-hM5 cells, ACh EC80 | inhibition, % at 3 µM | 360,000 compounds, 0.59% hits;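 active = inhibition above a per-plate cutoff, the mean of that plate's test compounds plus 3 SD, cut at about 27% in these data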;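 note: 0% = acetylcholine EC80 with DMSO and 100% = DMSO without agonist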
CHRM5 agonist: human M5 muscarinic receptor agonists, primary screen, CHO-K1 cells, Fluo-8 calcium fluorescence; Muscarinic acetylcholine receptor M5 (Homo sapiens), P08912; activation, % at 3 µM; 360,000 compounds, 0.19% hits; CHO-K1 hM5 cells; 0% DMSO wells, 100% maximal acetylcholine response;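 active = activation above the run's mean over test compounds plus 3 SD, cut at about 23% in these data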;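 note: signal is peak over basal fluorescence ratio across the kinetic read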
The depositor's hits bear a star.

SMILES | M4 ag | M5 PAM | CHRM4 PAM | M4 antag | M5 antag | CHRM5 agonist
COc1ccc(C(C)=O)cc1CSc1nc2cc(C(=O)O)ccc2c(=O)n1Cc1ccccc1 | 1.6 | 1.5 | 9.4 | 28.4* | 6.9 | 1.0
O=Cc1c(Nc2cccc(C(F)(F)F)c2)nc2ccccn2c1=O | 0.6 | -7.3 | 16.3* | -18.5 | 17.0 | -1.7
CN1CCC(=C(c2ccccc2)c2ccc(Br)cc2)CC1 | 11.8 | -34.5 | -46.5 | 12.4 | 29.5* | -14.9
Cn1ncc(C(=O)N=S(C)(=O)c2ccccc2)c1[N+](=O)[O-] (configuration not stated) | 1.6 | 6.8 | 28.3 | -5.2 | -7.0 | -1.5
Clc1ccc2ccc3cccnc3c2n1 | 0.1 | -6.5 | -3.4 | 3.7 | 1.0 | -2.5
COc1ccc(CCN(Cc2cc3cccc(C)c3[nH]c2=O)C(=O)NC2CCCCC2)cc1OC | 8.4 | -8.4 | -28.3 | 31.4* | 12.6 | -0.6
Cc1ncsc1CCOC(=O)c1ccc(Cl)cc1 | 1.8 | 9.3 | 23.9* | -9.5 | -14.9 | -4.0
O=C(O)c1ccc(Cl)c(S(=O)(=O)N(Cc2ccccc2)c2ccccc2)c1 | 0.4 | 2.8 | 1.9 | 9.4 | 12.9 | -1.4
Cc1cccc(NC(=O)COC(=O)c2cccc3c2C(=O)c2ccccc2C3=O)c1C | -0.7 | -18.5 | -31.8 | 57.3* | 30.0* | -1.6
CC1(C)CC(N2CCN(Cc3ccccc3)CC2)=CC(=[N+]2CCCCC2)C1 | 0.8 | 5.0 | -12.9 | -3.4 | 3.1 | -16.9
O=C(CCCc1ccccc1)c1ccc2c(c1)OCCO2 | -1.9 | 0.0 | 31.0* | -0.5 | -3.5 | -2.8
CN(Cc1ccccc1)C1CCN(Cc2ccccc2[N+](=O)[O-])CC1 | 0.6 | -14.9 | -17.4 | 47.9* | 10.6 | -20.8
Cc1ccccc1OCCC(=O)Nc1ccccc1C(=O)NC1CC1 | 1.6 | 6.2 | 9.3 | -6.5 | 5.4 | -1.9
COCCN(C(=O)COC(=O)c1ccccc1Oc1ccccc1)c1c(N)n(Cc2ccccc2)c(=O)[nH]c1=O | 0.8 | 4.3 | 6.4 | 2.0 | -9.1 | -6.0
CCC(C)c1ccccc1OCCn1ccnc1 (configuration not stated) | 1.4 | -18.4 | -3.2 | 0.6 | 29.7* | -6.5
O=[N+]([O-])c1ccccc1N/N=C/c1c[nH]c2ccccc12 | 1.5 | -0.7 | 4.6 | 0.7 | -0.9 | -3.8
CCN(CC)CCNC(=O)c1ccc(N)cc1 | 0.1 | 0.8 | -13.1 | 29.4* | -6.2 | -0.6
CC1=NOC(=O)/C1=C\c1ccc(-c2ccc(Cl)c(C(=O)O)c2)o1 | 0.5 | 4.6 | -4.5 | -1.6 | 9.4 | -1.4
Cc1ccc(NC(=O)CCNC(=O)c2ccccc2Cl)nc1 | 1.0 | -1.1 | -2.8 | 3.1 | -1.9 | -1.7
O=C1CCCc2c1nc(-c1ccc([N+](=O)[O-])cc1)n2O | 3.2 | 3.7 | 2.7 | 10.9 | 3.6 | -0.2
O=C(NCC1CCCO1)c1cccc(S(=O)(=O)Nc2ccc(F)cc2)c1 (configuration not stated) | 1.0 | 0.8 | -3.9 | 4.6 | 2.1 | 3.5
Cc1cnc(C(=O)OC(C)C(=O)c2c(C)[nH]c3ccccc23)cn1 (configuration not stated) | 1.0 | -3.5 | 2.7 | 0.8 | 3.8 | 1.8
Cc1noc(C)c1C(=O)OCC(=O)C12CC3CC(CC(C3)C1)C2 | 0.4 | -3.9 | -0.2 | 7.0 | -8.2 | -0.4
c1nc(C2CCCCC2)cc2cc3c(cc12)OCO3 | -0.4 | 6.1 | 3.2 | -10.9 | -3.4 | 0.2
Cc1ccc(C)c(NC2=C(Cl)C(=O)OC2OC(C)C)c1 (configuration not stated) | -0.3 | 0.1 | -4.6 | 2.3 | 7.5 | -4.5
SMILES | M4 ag | M5 PAM | CHRM4 PAM | M4 antag | M5 antag | CHRM5 agonist
Clc1ccc(OCc2cn3ccccc3n2)c2ncccc12 | 0.7 | -12.2 | -1.1 | -5.2 | 35.0* | -4.6
COc1ccc(N2CCN(C(=O)C(=O)c3cc(OC)c(OC)c(OC)c3)CC2)cc1 | 4.5 | -7.2 | 0.7 | -14.0 | 12.9 | 0.9
Cc1cc2nccc(-c3ccc(OCCCF)cc3)n2n1 | 1.6 | -0.2 | -17.8 | -20.6 | 0.8 | -6.7
CCOC(=O)[C@]12CCCC=C1N(Cc1ccc(Cl)cc1Cl)C(=O)[C@H](CC(=O)NCc1cccc3ccccc13)C2 | 0.3 | -2.4 | -4.6 | -0.7 | 1.2 | 2.9
O=C(Nc1ccccc1)Nc1ccc(Cl)c([N+](=O)[O-])c1 | 12.4 | -15.1 | -9.9 | 14.1 | 27.5* | 10.6
O=C(NCc1nnc(SC/C=C/c2ccccc2)o1)c1ccco1 | 1.1 | 2.2 | -4.0 | 0.3 | 6.1 | 0.6
O=C(NC1CCCC1)C(C1CC1)n1c(C2CC2)nc2ccccc21 (configuration not stated) | 1.2 | 2.6 | 23.4* | -12.9 | 0.3 | -0.5
CN1CCN(c2ncnc3c2ncn3[C@H]2CN(Cc3ccc(C(=O)O)cc3)C[C@@H](CO)O2)CC1 | 0.7 | -5.6 | 18.3* | -19.2 | 1.2 | -1.0
Cc1sc2ncnc(N3CCCCC3)c2c1C | 3.0 | -5.9 | 7.6 | -5.9 | -0.1 | 3.6
Cc1ccccc1Sc1ccc(N)cn1 | 4.0 | -7.6 | -15.1 | 33.3* | 23.2 | -3.5
CNC(=S)N1CCC(NC(=O)C(Cc2ccc(OC)cc2)NC(C)=O)CC1 (configuration not stated) | 1.1 | 8.1 | -1.2 | -2.5 | -0.6 | 1.8
Cn1nc(C(=O)NCc2ccco2)c2ccccc2c1=O | 1.6 | -3.1 | 22.6* | -2.3 | 3.4 | -1.4
O=C(O)c1ccccc1-c1c2cc(I)c(=O)c(I)c-2oc2c(I)c(O)c(I)cc12 | 253.6* | -20.5 | -18.9 | 57.4* | 38.2* | 107.0*
CCCCC(=O)N1CCN(c2nc3ccc(Br)cc3s2)CC1 | 12.4 | -3.6 | 19.4* | -0.7 | -11.4 | 7.3
OC(CCN1CCC2CCC(C2)C1)c1ccc(Br)cc1 (configuration not stated) | -1.0 | -12.5 | -13.4 | 37.1* | 3.9 | -11.3
COc1ccc(C2C(C(=O)NCc3ccco3)CCC(=O)N2c2ccc(OC)cc2)cc1 (configuration not stated) | 0.3 | 46.0* | 4.0 | -5.1 | 3.2 | -4.3
NC(=O)CC(NC(=O)Cc1cccc2ccccc12)c1ccc(NCC2CC2)c([N+](=O)[O-])c1 (configuration not stated) | 20.8 | 2.3 | 1.8 | -2.6 | 12.9 | -1.2

Assay outcomes: PubChem, The Scripps Research Institute Molecular Screening Center
